Measurements: ChEMBL document CHEMBL4396895, “Identification and Optimization of Novel Cathepsin C Inhibitors Derived from EGFR Inhibitors” (J Med Chem, 2019)
Activity calls are given as the source filed them. No cut-off for these calls is given here.

Assays:
Cathepsin S = Cathepsin S (Homo sapiens, UniProt P25774); assay: Inhibition of recombinant human C-terminal polyhistidine-tagged cathepsin S (Met1 to Ile331 residues) expressed in HEK293 cells using MCA-Arg-Pro-Lys-Pro-Val-Glu-NVAL-Trp-Arg-Lys(DNP)-NH2 as substrate preincubated for 30 mins followed by substrate addition and measured after 30 mins
How it was run: (§1)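 Recombinant human cathepsin was preincubated with compound for 30 min at RT, then reacted with substrate for 30 min. CatB and CatL were read with Z-Leu-Arg-AMC (Ex 380/Em 460 nm). CatS was read with MCA-Arg-Pro-Lys-Pro-Val-Glu-Nva-Trp-Arg-Lys(DNP)-NH2 (Ex 320/Em 405 nm). E-64 served as inhibitor control.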

Cytochrome P450 2C9 = Cytochrome P450 2C9 (Homo sapiens, UniProt P11712); assay: Inhibition of CYP2C9 (unknown origin); type: ADME
How it was run: (§2)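 Tested against recombinant human cytochrome P450 isoforms 1A2, 2D6, 3A4, 2C9 and 2C19.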

Cathepsin B = Cathepsin B (Homo sapiens, UniProt P07858); assay: Inhibition of recombinant human C-terminal polyhistidine-tagged cathepsin B (Arg18 to Ile339 residues) expressed in HEK293 cells using Z-Leu-Arg-AMC as substrate preincubated for 30 mins followed by substrate addition and measured after 30 mins; how it was run: as §1
Dipeptidyl peptidase 1 [1] = target: T1, Dipeptidyl peptidase 1 (Homo sapiens, UniProt P53634); assay: Inhibition of cathepsin C in human U937 cells using H-Gly-Phe-AFC as substrate preincubated for 4 hrs followed by substrate addition and measured after 60 mins; type: cell-based
How it was run: (§3)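 THP1 or U937 cells, grown in RPMI 1640 with 10% FBS, were seeded at 1.0 × 10^6/mL. They were preincubated with threefold serial dilutions of compound for 4 h at 37 °C. H-Gly-Phe-AFC was then added from a 100 μM solution and fluorescence was read after 60 min at 37 °C. Values are means of at least two experiments.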

Cytochrome P450 1A2 = target: T2, Cytochrome P450 1A2 (Homo sapiens, UniProt P05177); assay: Inhibition of CYP1A2 (unknown origin); type: ADME; how it was run: as §2
T2 sequence (P05177 whole entry): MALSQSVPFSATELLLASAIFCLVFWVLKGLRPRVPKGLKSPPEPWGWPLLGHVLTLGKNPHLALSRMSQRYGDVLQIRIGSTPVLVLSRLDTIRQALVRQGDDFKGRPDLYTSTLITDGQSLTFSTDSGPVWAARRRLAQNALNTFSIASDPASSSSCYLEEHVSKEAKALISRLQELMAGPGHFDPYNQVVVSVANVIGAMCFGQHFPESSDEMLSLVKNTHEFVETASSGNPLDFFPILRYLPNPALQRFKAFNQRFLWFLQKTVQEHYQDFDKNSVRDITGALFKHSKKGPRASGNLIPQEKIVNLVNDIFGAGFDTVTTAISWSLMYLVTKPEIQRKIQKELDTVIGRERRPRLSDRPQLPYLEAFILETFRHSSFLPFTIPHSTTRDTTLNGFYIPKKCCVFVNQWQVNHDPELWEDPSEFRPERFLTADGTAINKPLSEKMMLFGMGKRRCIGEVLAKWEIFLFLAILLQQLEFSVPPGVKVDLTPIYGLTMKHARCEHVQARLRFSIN

[2] = target: Epidermal growth factor receptor (Homo sapiens, UniProt P00533); assay: Inhibition of EGFR (unknown origin) up to 10 uM using biotin-labelled peptide as substrate preincubated for 2 hrs followed by substrate addition and measured after 30 mins by HTRF FRET assay
How it was run: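 EGFR WT was used at 0.1 nM final in 50 mM HEPES pH 7.0, 0.02% NaN3, 0.01% BSA, 0.1 mM orthovanadate, 10 mM MgCl2, 2.5 mM DTT, 6.25 nM SEB. It was preincubated with compound for 2 h. Biotin-peptide (1.4 μM) and ATP (20 μM) were then added for 30 min at RT. Read-out was HTRF/TR-FRET (Ex 320, Em 615/665 nm) with a sigmoidal curve fit.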

[3] = Intrinsic clearance in mouse liver microsomes assessed per mg protein measured after 60 mins in presence of NADPH by LC-MS/MS analysis; type: ADME, Microsome; details: read-out: CLH
[4] = Intrinsic clearance in human liver microsomes assessed per mg protein measured after 60 mins in presence of NADPH by LC-MS/MS analysis; type: ADME, Microsome; details: read-out: CLH
Cytochrome P450 2D6 = Cytochrome P450 2D6 (Homo sapiens, UniProt P10635); assay: Inhibition of CYP2D6 (unknown origin); type: ADME; how it was run: as §2
Dipeptidyl peptidase 1 [5] = target: T1, Dipeptidyl peptidase 1; assay: Inhibition of CatL-activated recombinant human C-terminal His10-tagged cathepsin C (25 to 463 residues) expressed in mouse myeloma cells using Gly-Phe-AFC as substrate preincubated for 3 hrs followed by substrate addition and measured after 60 mins; type: cell-free
How it was run: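 Activated rhCatC was diluted to 4.4 nM in 25 mM MES, 50 mM NaCl, 5 mM DTT, 0.01% Triton X-100, pH 6.0. It was preincubated with compound (added in 10% DMSO) for 3 h at RT. Gly-Phe-AFC was then added to 100 μM final and read as fluorescence after 60 min. IC50 came from a sigmoidal nonlinear fit; values are means of at least two experiments.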

Dipeptidyl peptidase 1 [6] = target: T1, Dipeptidyl peptidase 1; assay: Inhibition of cathepsin C in human THP1 cells using H-Gly-Phe-AFC as substrate preincubated for 4 hrs followed by substrate addition and measured after 60 mins; type: cell-based; how it was run: as §3
Cytochrome P450 2C19 = Cytochrome P450 2C19 (Homo sapiens, UniProt P33261); assay: Inhibition of CYP2C19 (unknown origin); type: ADME; how it was run: as §2
[7] = Intrinsic clearance in rat liver microsomes assessed per mg protein measured after 60 mins in presence of NADPH by LC-MS/MS analysis; type: ADME, Microsome; details: read-out: CLH
Cytochrome P450 3A4 = Cytochrome P450 3A4 (Homo sapiens, UniProt P08684); assay: Inhibition of CYP3A4 (unknown origin); type: ADME; how it was run: as §2
Procathepsin L = Procathepsin L (Homo sapiens, UniProt P07711); assay: Inhibition of recombinant human C-terminal His6-tagged cathepsin L (Glu113 to Val333 and Ala114 to Val333 residues) expressed in mouse myeloma cells using Z-Leu-Arg-AMC as substrate preincubated for 30 mins followed by substrate addition and measured after 30 mins; how it was run: as §1
Dipeptidyl peptidase 1 [8] = target: T1, Dipeptidyl peptidase 1; assay: Inhibition of cathepsin C (unknown origin)
How it was run: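 Enzyme preincubated with compound 3 h at RT. Gly-Phe-AFC added (100 μM final) and product fluorescence read after 60 min. IC50 from sigmoidal nonlinear regression, mean of at least two experiments.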

| Compound | IC50 (Dipeptidyl peptidase 1 [1]) | IC50 (Dipeptidyl peptidase 1 [5]) | IC50 (Dipeptidyl peptidase 1 [6]) | other results |
| --- | --- | --- | --- | --- |
| C=CC(=O)Nc1cc(Oc2nc(Nc3ccc(N4CCN(C)CC4)cc3OC)ccc2N2CCOCC2)ccc1C | 5.9 nM | 59 to 59.3 nM | 3.9 nM | IC50 (Cathepsin S): > 10000 nM; IC50 (Cytochrome P450 2C9): > 10000 nM; IC50 (Cathepsin B): 3000 to 10000 nM; IC50 (Cytochrome P450 1A2): > 10000 nM; inhibition [2]: inactive; microsomal CLint [3]: 4 µL/min/mg; microsomal CLint [4]: 1.9 µL/min/mg; IC50 (Cytochrome P450 2D6): > 10000 nM; IC50 (Cytochrome P450 2C19): > 10000 nM; microsomal CLint [7]: 10 µL/min/mg; IC50 (Cytochrome P450 3A4): > 10000 nM; IC50 (Procathepsin L): > 10000 nM |
| C=CC(=O)Nc1cccc(Oc2nc(Nc3ccc(N4CCN(C)CC4)cc3OC)ccc2C(F)(F)F)c1 | – | 1610 nM | – | – |
| C=CC(=O)Nc1cc(Oc2nc(Nc3ccc(N4CCC(N(C)C)CC4)cc3OC)ccc2N2CCCCC2)ccc1C | 2.2 nM | 15.6 nM | 1 nM | microsomal CLint [3]: 4 µL/min/mg; microsomal CLint [4]: 2.5 µL/min/mg; microsomal CLint [7]: 4.1 µL/min/mg |
| C=CC(=O)Nc1cccc(Oc2nc(Nc3ccc(N4CCN(CC5CCCC5)CC4)cc3)ccc2Cl)c1 | – | > 10000 nM | – | – |
| C=CC(=O)Nc1cc(Oc2nc(Nc3ccc(N4CCN(C)CC4)cc3)ccc2N2CCCCC2)ccc1C | 5.8 nM | 17.6 nM | 2.7 nM | inhibition [2]: inactive; microsomal CLint [4]: 2.9 µL/min/mg; microsomal CLint [7]: 15 µL/min/mg |
| C=CC(=O)Nc1cccc(Oc2nc(Nc3ccc(N4CCN(C)CC4)cc3OC)ccc2N2CCCC2)c1C | – | > 10000 nM | – | – |
| C=CC(=O)Nc1cc(Oc2nc(Nc3ccc(N4CCN(C)CC4)cc3OC)ccc2N2CCN(C)CC2)ccc1C | 4.7 nM | 46.5 nM | 2.8 nM | microsomal CLint [3]: 3 µL/min/mg; microsomal CLint [4]: 3.7 µL/min/mg; microsomal CLint [7]: 2 µL/min/mg |
| C#Cc1ccc(Nc2ccc(N3CCN(C)CC3)cc2OC)nc1Oc1cccc(NC(=O)C=C)c1 | – | 392 nM | – | – |

More lines, in order of falling IC50 (Dipeptidyl peptidase 1 [5]), values ahead:

| IC50 (Dipeptidyl peptidase 1 [1]) | IC50 (Dipeptidyl peptidase 1 [5]) | IC50 (Dipeptidyl peptidase 1 [6]) | Compound | other results |
| --- | --- | --- | --- | --- |
| – | 2100 nM | – | C=CC(=O)Nc1cccc(Oc2nc(Nc3ccc(N4CCN(C)CC4)cc3OC)ncc2Cl)c1 | IC50 (Dipeptidyl peptidase 1 [8]): 2100 nM |
| – | 2050 nM | – | C=CC(=O)Nc1cccc(Oc2nc(Nc3ccc(CCN)cc3)ccc2Cl)c1 | – |
| – | 1520 nM | – | C=CC(=O)Nc1cccc(Oc2nc(Nc3ccc(N4CCN(C)CC4)cc3OC)ccc2N(C)C)c1 | – |
| – | 835 nM | – | C=CC(=O)Nc1cccc(Oc2nc(Nc3ccc(N4CCN(C)CC4)cc3OC)ccc2C#N)c1 | – |
| – | 505 nM | – | C=CC(=O)Nc1ccc(C)c(Oc2nc(Nc3ccc(N4CCN(C)CC4)cc3OC)ccc2N2CCCC2)c1 | – |
| – | 271 nM | – | C=CC(=O)Nc1cccc(Oc2nc(Nc3ccc(N4CCN(C)CC4)cc3OC)ccc2N2CCCCCC2)c1 | – |
| – | 175 nM | – | C=CC(=O)Nc1cccc(Oc2nc(Nc3ccc(N4CCN(C)CC4)cc3OC)ccc2N2CCCC2)c1 | – |
| 49.4 nM | 32.3 nM | 28.4 nM | C=CC(=O)Nc1cc(Oc2nc(Nc3ccc(N4CCN(C)CC4)cc3OC)ccc2N2CCC(O)C2)ccc1C (racemic) | – |
| 2.4 nM | 2.3 nM | 1.8 nM | C=CC(=O)Nc1cc(Oc2nc(Nc3ccc(N4CCN(C)CC4)cc3OC)ccc2N2CCCCC2)ccc1C(F)(F)F | microsomal CLint [3]: 15.4 µL/min/mg; microsomal CLint [4]: 5.2 µL/min/mg; microsomal CLint [7]: 15.1 µL/min/mg |
